Results: ChEMBL document CHEMBL3351539, “"On water" expedient synthesis of 3-indolyl-3-hydroxy oxindole derivatives and their anticancer activity in vitro” (Eur J Med Chem, 2014)
Converted amounts (≈) assume the structure as drawn. The source made the active and inactive calls. The calls are words filed in the database; no cut-off is given here.

Tested on: U-937
Test: Cytotoxicity against human U937 cells assessed as shrinkage in cell size at IC50 by light microscopy
Type: functional, cell-based
Conditions: not given
Outline: (§1)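 U937 cells were exposed to one concentration per derivative and examined by light microscopy at 400X against untreated controls with intact cells. Cells were scored for shrinkage in cell size, nuclear condensation and formation of apoptotic bodies.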
For `O=C1N(Cc2ccccc2)c2ccc(Cl)cc2C1(O)c1c[nH]c2ccccc12` (stereo not drawn), the Activity was “Active”. In the case of `O=C1N(Cc2ccccc2)c2ccc(Cl)cc2C1(O)c1c[nH]c2ccc(Br)cc12` (stereo not drawn), the Activity is reported as “Active”. For `COc1ccc2[nH]cc(C3(O)C(=O)N(Cc4ccccc4Cl)c4ccc(Cl)cc43)c2c1` (stereo not drawn), the Activity was “Active”.

Tested on: U-937
Test: Cytotoxicity against human U937 cells assessed as nuclear condensation at IC50 by light microscopy
Type: functional, cell-based
Conditions: not given
Outline: as §1
For `O=C1N(Cc2ccccc2)c2ccc(Cl)cc2C1(O)c1c[nH]c2ccccc12` (stereo not drawn), the Activity was “Active”. With `O=C1N(Cc2ccccc2)c2ccc(Cl)cc2C1(O)c1c[nH]c2ccc(Br)cc12` (stereo not drawn) the Activity was “Active”. With `COc1ccc2[nH]cc(C3(O)C(=O)N(Cc4ccccc4Cl)c4ccc(Cl)cc43)c2c1` (stereo not drawn) the Activity was “Active”.

Tested on: U-937
Test: Cytotoxicity against human U937 cells assessed as formation of apoptotic bodies at IC50 by light microscopy
Type: functional, cell-based
Conditions: not given
Outline: as §1
With `O=C1N(Cc2ccccc2)c2ccc(Cl)cc2C1(O)c1c[nH]c2ccccc12` (stereo not drawn) the Activity was “Active”. In the case of `O=C1N(Cc2ccccc2)c2ccc(Cl)cc2C1(O)c1c[nH]c2ccc(Br)cc12` (stereo not drawn), the Activity is reported as “Active”. For `COc1ccc2[nH]cc(C3(O)C(=O)N(Cc4ccccc4Cl)c4ccc(Cl)cc43)c2c1` (stereo not drawn), the Activity was “Active”.

Tested on: not listed separately
Test: Cytotoxicity against human U937 cells assessed as growth inhibition after 24 hrs by MTT assay
Conditions: U-937, 24 h
In the case of `O=C1N(Cc2ccccc2)c2ccc(Cl)cc2C1(O)c1c[nH]c2ccccc12` (stereo not drawn), the IC50 is reported as 4.33 µg/mL (≈ 11.1 µM). In the case of `Cc1ccc2c(c1)C(O)(c1c[nH]c3ccccc13)C(=O)N2` (stereo not drawn), the IC50 is reported as 83.4 µg/mL (≈ 300 µM). `O=C1N(Cc2ccc(Br)cc2)c2ccc(Cl)cc2C1(O)c1c[nH]c2ccc(Br)cc12` (stereo not drawn) gave an IC50 of 12.2 µg/mL (≈ 22.2 µM). With `COc1ccc2[nH]cc(C3(O)C(=O)Nc4ccc(Cl)cc43)c2c1` (stereo not drawn) the IC50 was 39.8 µg/mL (≈ 121 µM). Work on `O=C1Nc2ccc(Cl)cc2C1(O)c1c[nH]c2ccc(Br)cc12` (stereo not drawn) yielded an IC50 of 25.3 µg/mL (≈ 67 µM). In the case of `O=C1N(Cc2ccccc2)c2ccc(Cl)cc2C1(O)c1c[nH]c2ccc(Br)cc12` (stereo not drawn), the IC50 is reported as 8.02 µg/mL (≈ 17.1 µM). Work on `Cc1ccc2[nH]cc(C3(O)C(=O)Nc4ccc(I)cc43)c2c1` (stereo not drawn) yielded an IC50 of 23.1 µg/mL (≈ 57.3 µM). `O=C1N(Cc2ccccc2Cl)c2ccc(Cl)cc2C1(O)c1c[nH]c2ccc(Br)cc12` (stereo not drawn) showed an IC50 of 5.31 µg/mL (≈ 10.6 µM). `O=C1N(Cc2ccccc2Br)c2ccccc2C1(O)c1c[nH]c2ccc(Br)cc12` (stereo not drawn) showed an IC50 of 14.9 µg/mL (≈ 29.1 µM). In the case of `O=C1N(Cc2ccccc2)c2ccccc2C1(O)c1c[nH]c2ccccc12` (stereo not drawn), the IC50 is reported as 43 µg/mL (≈ 121 µM). `O=C1Nc2ccc(I)cc2C1(O)c1c[nH]c2ccccc12` (stereo not drawn) showed an IC50 of 21.6 µg/mL (≈ 55.3 µM). In the case of `O=C1Nc2ccc(OC(F)(F)F)cc2C1(O)c1c[nH]c2ccccc12` (stereo not drawn), the IC50 is reported as 16.8 µg/mL (≈ 48.2 µM). In the case of `COc1ccc2[nH]cc(C3(O)C(=O)N(Cc4ccccc4Cl)c4ccc(Cl)cc43)c2c1` (stereo not drawn), the IC50 is reported as 6.07 µg/mL (≈ 13.4 µM). Work on `O=C1Nc2ccc(Br)cc2C1(O)c1c[nH]c2ccccc12` (stereo not drawn) yielded an IC50 of 19.3 µg/mL (≈ 56.2 µM). Compound `COc1ccc2[nH]cc(C3(O)C(=O)Nc4ccc(F)cc43)c2c1` (stereo not drawn) has an IC50 of 55.9 µg/mL (≈ 179 µM).

Tested on: THP-1
Test: Cytotoxicity against human THP1 cells assessed as growth inhibition after 24 hrs by MTT assay
Conditions: THP-1, 24 h
`O=C1N(Cc2ccccc2)c2ccc(Cl)cc2C1(O)c1c[nH]c2ccccc12` (stereo not drawn) gave an IC50 of 5.03 µg/mL (≈ 12.9 µM). `O=C1N(Cc2ccc(Br)cc2)c2ccc(Cl)cc2C1(O)c1c[nH]c2ccc(Br)cc12` (stereo not drawn) gave an IC50 of 6.06 µg/mL (≈ 11.1 µM). Work on `O=C1Nc2ccc(Cl)cc2C1(O)c1c[nH]c2ccc(Br)cc12` (stereo not drawn) yielded an IC50 of 98.5 µg/mL (≈ 261 µM). `O=C1N(Cc2ccccc2)c2ccc(Cl)cc2C1(O)c1c[nH]c2ccc(Br)cc12` (stereo not drawn) showed an IC50 of 7.12 µg/mL (≈ 15.2 µM). `Cc1ccc2[nH]cc(C3(O)C(=O)Nc4ccc(I)cc43)c2c1` (stereo not drawn) showed an IC50 of 87.1 µg/mL (≈ 216 µM). `O=C1N(Cc2ccccc2Cl)c2ccc(Cl)cc2C1(O)c1c[nH]c2ccc(Br)cc12` (stereo not drawn) showed an IC50 of 6.12 µg/mL (≈ 12.2 µM). With `O=C1N(Cc2ccccc2Br)c2ccccc2C1(O)c1c[nH]c2ccc(Br)cc12` (stereo not drawn) the IC50 was 6.93 µg/mL (≈ 13.5 µM). Work on `O=C1N(Cc2ccccc2)c2ccccc2C1(O)c1c[nH]c2ccccc12` (stereo not drawn) yielded an IC50 of 64.5 µg/mL (≈ 182 µM). `O=C1Nc2ccc(OC(F)(F)F)cc2C1(O)c1c[nH]c2ccccc12` (stereo not drawn) showed an IC50 of 13.7 µg/mL (≈ 39.4 µM). Compound `COc1ccc2[nH]cc(C3(O)C(=O)N(Cc4ccccc4Cl)c4ccc(Cl)cc43)c2c1` (stereo not drawn) has an IC50 of 4.27 µg/mL (≈ 9.42 µM).

Tested on: A549
Test: Cytotoxicity against human A549 cells assessed as growth inhibition after 24 hrs by MTT assay
Conditions: A549, 24 h
`O=C1N(Cc2ccccc2)c2ccc(Cl)cc2C1(O)c1c[nH]c2ccccc12` (stereo not drawn) showed an IC50 of 18.3 µg/mL (≈ 47.1 µM). Work on `O=C1N(Cc2ccc(Br)cc2)c2ccc(Cl)cc2C1(O)c1c[nH]c2ccc(Br)cc12` (stereo not drawn) yielded an IC50 of 18.4 µg/mL (≈ 33.6 µM). With `O=C1Nc2ccc(Cl)cc2C1(O)c1c[nH]c2ccc(Br)cc12` (stereo not drawn) the IC50 was 19.8 µg/mL (≈ 52.5 µM). For `O=C1N(Cc2ccccc2)c2ccc(Cl)cc2C1(O)c1c[nH]c2ccc(Br)cc12` (stereo not drawn), the IC50 was 13.3 µg/mL (≈ 28.5 µM). Compound `Cc1ccc2[nH]cc(C3(O)C(=O)Nc4ccc(I)cc43)c2c1` (stereo not drawn) has an IC50 of 25.2 µg/mL (≈ 62.3 µM). Work on `O=C1N(Cc2ccccc2Cl)c2ccc(Cl)cc2C1(O)c1c[nH]c2ccc(Br)cc12` (stereo not drawn) yielded an IC50 of 16.5 µg/mL (≈ 32.9 µM). Work on `O=C1N(Cc2ccccc2Br)c2ccccc2C1(O)c1c[nH]c2ccc(Br)cc12` (stereo not drawn) yielded an IC50 of 29.8 µg/mL (≈ 58.1 µM). Compound `O=C1N(Cc2ccccc2)c2ccccc2C1(O)c1c[nH]c2ccccc12` (stereo not drawn) has an IC50 of 22.8 µg/mL (≈ 64.2 µM). For `COc1ccc2[nH]cc(C3(O)C(=O)N(Cc4ccccc4Cl)c4ccc(Cl)cc43)c2c1` (stereo not drawn), the IC50 was 14.1 µg/mL (≈ 31.1 µM). Work on `O=C1Nc2ccc(Br)cc2C1(O)c1c[nH]c2ccccc12` (stereo not drawn) yielded an IC50 of 72.5 µg/mL (≈ 211 µM).

Tested on: MCF7
Test: Cytotoxicity against human MCF7 cells assessed as growth inhibition after 24 hrs by MTT assay
Conditions: MCF7, 24 h
For `O=C1N(Cc2ccccc2)c2ccc(Cl)cc2C1(O)c1c[nH]c2ccccc12` (stereo not drawn), the IC50 was 24 µg/mL (≈ 61.8 µM). In the case of `O=C1N(Cc2ccc(Br)cc2)c2ccc(Cl)cc2C1(O)c1c[nH]c2ccc(Br)cc12` (stereo not drawn), the IC50 is reported as 20.4 µg/mL (≈ 37.3 µM). `O=C1Nc2ccc(Cl)cc2C1(O)c1c[nH]c2ccc(Br)cc12` (stereo not drawn) gave an IC50 of 95.5 µg/mL (≈ 253 µM). `O=C1N(Cc2ccccc2)c2ccc(Cl)cc2C1(O)c1c[nH]c2ccc(Br)cc12` (stereo not drawn) showed an IC50 of 8.64 µg/mL (≈ 18.5 µM). In the case of `Cc1ccc2[nH]cc(C3(O)C(=O)Nc4ccc(I)cc43)c2c1` (stereo not drawn), the IC50 is reported as 84.5 µg/mL (≈ 209 µM). `O=C1N(Cc2ccccc2Cl)c2ccc(Cl)cc2C1(O)c1c[nH]c2ccc(Br)cc12` (stereo not drawn) showed an IC50 of 21.3 µg/mL (≈ 42.3 µM). In the case of `O=C1N(Cc2ccccc2Br)c2ccccc2C1(O)c1c[nH]c2ccc(Br)cc12` (stereo not drawn), the IC50 is reported as 24.7 µg/mL (≈ 48.3 µM). Compound `O=C1Nc2ccc(OC(F)(F)F)cc2C1(O)c1c[nH]c2ccccc12` (stereo not drawn) has an IC50 of 71.5 µg/mL (≈ 205 µM). Compound `COc1ccc2[nH]cc(C3(O)C(=O)N(Cc4ccccc4Cl)c4ccc(Cl)cc43)c2c1` (stereo not drawn) has an IC50 of 10.8 µg/mL (≈ 23.9 µM).

Tested on: MCF7
Test: Ratio of etoposide IC50 to compound IC50 for human MCF7 cells assessed as growth inhibition after 24 hrs by MTT assay
Conditions: not given
For `O=C1N(Cc2ccccc2)c2ccc(Cl)cc2C1(O)c1c[nH]c2ccc(Br)cc12` (stereo not drawn), the “Ratio IC50” value was 1. In the case of `COc1ccc2[nH]cc(C3(O)C(=O)N(Cc4ccccc4Cl)c4ccc(Cl)cc43)c2c1` (stereo not drawn), the “Ratio IC50” value is reported as 1.

Tested on: U-937
Test: Ratio of etoposide IC50 to compound IC50 for human U937 cells assessed as growth inhibition after 24 hrs by MTT assay
Conditions: not given
For `O=C1N(Cc2ccccc2)c2ccc(Cl)cc2C1(O)c1c[nH]c2ccccc12` (stereo not drawn), the “Ratio IC50” value was 0.5. With `O=C1N(Cc2ccccc2Cl)c2ccc(Cl)cc2C1(O)c1c[nH]c2ccc(Br)cc12` (stereo not drawn) the “Ratio IC50” value was 0.5. With `COc1ccc2[nH]cc(C3(O)C(=O)N(Cc4ccccc4Cl)c4ccc(Cl)cc43)c2c1` (stereo not drawn) the “Ratio IC50” value was 0.5.
